Measured values published in ChEMBL document CHEMBL1148012, “Synthesis, inhibition and binding of simple non-nitrogen inhibitors of monoamine transporters” (Bioorg Med Chem, 2007).

Assays:
[1] = molecular target: T1, Sodium-dependent dopamine transporter (Homo sapiens, UniProt Q01959); assay: Displacement of [125I]RTI55 from human DAT expressed in COS1 cell membrane; format: cell membranes, COS-1
Procedure, shortened: (§1)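 Membranes from COS-1 cells stably transfected with hDAT or hSERT (pIRES, blasticidin selection), homogenised and washed, resuspended in PBSCM. Filtration onto PEI-soaked GF/B filters, scintillation counting.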

[2] = molecular target: T2, Sodium-dependent serotonin transporter (Homo sapiens, UniProt P31645); assay: Displacement of [125I]RTI55 from human SERT expressed in COS1 cell membrane; format: cell membranes, COS-1; procedure, shortened: as §1
[3] = molecular target: T3, Sodium-dependent noradrenaline transporter (Homo sapiens, UniProt P23975); assay: Displacement of [125I]RTI55 from human NET expressed in COS1 cell membrane; format: cell membranes, COS-1
[4] = molecular target: T1, Sodium-dependent dopamine transporter; assay: Inhibition of [3H]DA uptake in human DAT expressed in COS1 cell membrane; format: functional, cell-based, COS-1
Procedure, shortened: (§2)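 Intact COS-1 cells stably expressing hDAT, grown two days at 37 °C, washed in PBSCM pH 7.4. Drug dilutions preincubated 30 min, then 30–100 nM [3H]DA added with drug. Uptake 10 min at 20 °C, stopped by aspiration and washing. Accumulated radioactivity counted after solubilising cells in scintillant. IC50 determined.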

[5] = molecular target: T2, Sodium-dependent serotonin transporter; assay: Inhibition of [3H]SER uptake in human SERT expressed in COS1 cell membrane; format: functional, cell-based, COS-1
Procedure, shortened: as §2, with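 “hSERT,” for “hDAT,”, “[3H]5-HT” for “[3H]DA”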

[6] = molecular target: T3, Sodium-dependent noradrenaline transporter; assay: Inhibition of [3H]DA uptake in human NET expressed in COS1 cell membrane; format: functional, cell-based, COS-1

T2 sequence (P31645 whole entry): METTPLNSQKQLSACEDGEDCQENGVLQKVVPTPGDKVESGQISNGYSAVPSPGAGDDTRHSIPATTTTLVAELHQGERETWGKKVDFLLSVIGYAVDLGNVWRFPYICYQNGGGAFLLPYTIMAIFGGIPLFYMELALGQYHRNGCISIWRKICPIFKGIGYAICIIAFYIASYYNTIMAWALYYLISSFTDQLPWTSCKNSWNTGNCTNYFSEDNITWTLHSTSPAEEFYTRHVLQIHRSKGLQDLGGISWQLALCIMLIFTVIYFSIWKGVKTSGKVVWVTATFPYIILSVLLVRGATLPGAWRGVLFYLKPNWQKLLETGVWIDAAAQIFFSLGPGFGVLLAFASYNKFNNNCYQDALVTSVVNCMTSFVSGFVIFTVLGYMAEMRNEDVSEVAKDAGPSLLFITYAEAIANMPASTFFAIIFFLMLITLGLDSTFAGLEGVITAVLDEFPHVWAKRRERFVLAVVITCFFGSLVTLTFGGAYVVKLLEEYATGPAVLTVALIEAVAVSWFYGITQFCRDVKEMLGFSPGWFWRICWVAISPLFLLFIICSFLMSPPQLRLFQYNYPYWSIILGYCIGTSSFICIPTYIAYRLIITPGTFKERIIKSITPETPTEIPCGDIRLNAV
T1 sequence (Q01959 whole entry): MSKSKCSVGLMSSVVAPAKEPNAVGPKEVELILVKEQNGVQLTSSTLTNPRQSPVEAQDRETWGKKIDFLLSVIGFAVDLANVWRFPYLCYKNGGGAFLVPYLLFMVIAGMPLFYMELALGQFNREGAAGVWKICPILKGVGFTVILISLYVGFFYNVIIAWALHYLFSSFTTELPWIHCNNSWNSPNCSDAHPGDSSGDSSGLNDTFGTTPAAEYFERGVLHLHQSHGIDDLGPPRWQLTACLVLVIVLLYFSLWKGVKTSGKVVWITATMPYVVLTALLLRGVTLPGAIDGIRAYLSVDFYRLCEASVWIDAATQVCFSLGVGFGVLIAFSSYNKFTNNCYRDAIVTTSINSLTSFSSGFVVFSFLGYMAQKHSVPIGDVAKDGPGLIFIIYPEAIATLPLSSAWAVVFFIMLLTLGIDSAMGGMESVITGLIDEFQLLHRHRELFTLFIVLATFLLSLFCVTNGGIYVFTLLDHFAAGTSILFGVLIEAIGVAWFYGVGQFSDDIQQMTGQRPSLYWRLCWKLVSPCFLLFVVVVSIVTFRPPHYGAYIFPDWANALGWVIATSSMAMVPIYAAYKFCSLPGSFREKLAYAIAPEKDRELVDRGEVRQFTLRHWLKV
T3 sequence (P23975 whole entry): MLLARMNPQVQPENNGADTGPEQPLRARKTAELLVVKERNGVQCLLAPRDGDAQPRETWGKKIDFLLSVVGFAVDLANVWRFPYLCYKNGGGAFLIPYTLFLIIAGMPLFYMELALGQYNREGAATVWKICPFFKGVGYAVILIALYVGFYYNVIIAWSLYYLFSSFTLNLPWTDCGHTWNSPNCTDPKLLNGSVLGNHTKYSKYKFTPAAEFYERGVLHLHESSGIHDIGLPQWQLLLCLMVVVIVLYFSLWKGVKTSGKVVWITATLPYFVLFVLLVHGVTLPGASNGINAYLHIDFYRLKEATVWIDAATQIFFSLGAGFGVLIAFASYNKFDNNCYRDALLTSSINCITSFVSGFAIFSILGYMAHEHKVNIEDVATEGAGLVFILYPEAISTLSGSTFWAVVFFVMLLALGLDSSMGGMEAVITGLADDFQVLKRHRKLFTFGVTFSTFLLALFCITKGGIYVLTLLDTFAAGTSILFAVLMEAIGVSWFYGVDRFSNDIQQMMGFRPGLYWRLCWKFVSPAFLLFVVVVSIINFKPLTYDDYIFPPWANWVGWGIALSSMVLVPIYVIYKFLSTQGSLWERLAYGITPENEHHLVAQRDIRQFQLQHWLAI

Structure (SMILES): COC(=O)C1=C(c2ccc(C(C)(C)C)cc2)CCCC1
- Ki [1]: 605 µM
- Ki [2]: 2250 µM
- Ki [3]: 1100 µM

Structure (SMILES): COC(=O)[C@@H]1CCCC[C@@H]1c1ccccc1
- Ki [1]: 975 µM
- Ki [2]: 1510 µM
- Ki [3]: 1360 µM

Structure (SMILES): C/C=C/C1=C(c2ccc(Cl)c(Cl)c2)CCCC1
- Ki [1]: 11 µM
- Ki [2]: 381 µM
- Ki [3]: 255 µM
- Ki [4]: 42 µM

Structure (SMILES): COC(=O)[C@H]1[C@@H](c2ccc(I)cc2)C[C@H]2CC[C@@H]1N2C [IODINE 2BETA-CARBOMETHOXY-3BETA-(4 IODOPHENYL)-TROPANE]
- Ki [1]: 0.004 µM
- Ki [2]: 0.006 µM
- Ki [3]: 0.034 µM
- Ki [4]: 0.009 µM
- Ki [5]: 0.004 µM
- Ki [6]: 0.01 µM

Structure (SMILES): COC(=O)C1=C(c2ccc(Cl)cc2)CCCCC1
- Ki [1]: 15 µM
- Ki [2]: 706 µM
- Ki [3]: 84 µM
- Ki [4]: 2.2 µM
- Ki [6]: 20 µM

Structure (SMILES): COC(=O)C1=C(c2ccc(Cl)cc2)CCC1
- Ki [1]: 18 µM
- Ki [2]: 2840 µM
- Ki [3]: 420 µM
- Ki [4]: 2.1 µM
- Ki [6]: 178 µM

Structure (SMILES): COC(=O)C1=C(c2ccc3ccccc3c2)CCC1
- Ki [1]: 4.1 µM
- Ki [2]: 417 µM
- Ki [3]: 39 µM
- Ki [4]: 7 µM
- Ki [6]: 26 µM

Structure (SMILES): COC(=O)C1=C(c2ccc(C(C)=O)cc2)CCC1
- Ki [1]: 335 µM
- Ki [2]: 296 µM
- Ki [3]: 240 µM
- Ki [4]: 49 µM
- Ki [5]: 1160 µM
- Ki [6]: 646 µM

Structure (SMILES): COC(=O)C1=C(c2ccc(O)cc2)CCCC1
- Ki [1]: 231 µM
- Ki [2]: 573 µM
- Ki [3]: 675 µM
- Ki [6]: 499 µM

Structure (SMILES): COC(=O)[C@@H]1CCCC[C@@H]1c1ccc(-c2ccccc2)cc1
- Ki [1]: 830 µM
- Ki [2]: 390 µM
- Ki [3]: 658 µM

Structure (SMILES): COC(=O)C1=C(c2cccc(C(F)(F)F)c2)CCCC1
- Ki [1]: 1050 µM
- Ki [2]: 5020 µM
- Ki [3]: 2110 µM

Structure (SMILES): COC(=O)C1=C(c2cccc(Cl)c2)CCCC1
- Ki [1]: 22 µM
- Ki [2]: 1180 µM
- Ki [3]: 339 µM
- Ki [4]: 26 µM
- Ki [6]: 871 µM

Structure (SMILES): COC(=O)C1=C(c2ccc(-c3ccccc3)cc2)CCCC1
- Ki [1]: 264 µM
- Ki [2]: 841 µM
- Ki [3]: 215 µM

Structure (SMILES): COC(=O)C1=C(c2ccc(Cl)c(Cl)c2)CCCC1
- Ki [1]: 2.1 µM
- Ki [2]: 228 µM
- Ki [3]: 14 µM
- Ki [4]: 0.625 µM
- Ki [6]: 4.9 µM

Structure (SMILES): COC(=O)C1=C(c2ccc([N+](=O)[O-])cc2)CCC1
- Ki [1]: 6.54 µM
- Ki [2]: 1140 µM
- Ki [3]: 111 µM

Structure (SMILES): COC(=O)[C@@H]1CN(C)CC[C@H]1c1ccccc1 (racemic)
- Ki [1]: 17.4 µM
- Ki [2]: 46.7 µM
- Ki [3]: 36.3 µM

Structure (SMILES): COC(=O)C1=C(c2ccccc2)CCCC1
- Ki [1]: 630 µM
- Ki [2]: 668 µM
- Ki [3]: 2500 µM

Structure (SMILES): COC(=O)[C@@H]1CCCCC[C@@H]1c1ccc(C(C)(C)C)cc1
- Ki [1]: 1140 µM
- Ki [2]: 1800 µM
- Ki [3]: 94 µM

Structure (SMILES): COC(=O)[C@@H]1CCCC[C@@H]1c1ccc(C(F)(F)F)cc1
- Ki [1]: 222 µM
- Ki [2]: 185 µM
- Ki [3]: 439 µM

Structure (SMILES): COC(=O)C1=C(c2ccc(Cl)c(Cl)c2)CCCCC1
- Ki [1]: 1.36 µM
- Ki [2]: 149 µM
- Ki [3]: 15 µM
- Ki [4]: 0.515 µM
- Ki [6]: 4.72 µM

Structure (SMILES): COC(=O)C1=C(c2ccc3ccccc3c2)CCCCC1
- Ki [1]: 392 µM
- Ki [2]: 532 µM
- Ki [3]: 68 µM

Structure (SMILES): COC(=O)[C@@H]1CCCC[C@@H]1c1ccc(C(C)(C)C)cc1
- Ki [1]: 766 µM
- Ki [2]: 9120 µM
- Ki [3]: 675 µM

Structure (SMILES): COC(=O)[C@@H]1CN(C)CC[C@@H]1c1ccccc1 (racemic)
- Ki [1]: 8.51 µM
- Ki [2]: 27 µM
- Ki [3]: 35.2 µM

Structure (SMILES): COC(=O)[C@@H]1CN(C)CC[C@@H]1c1ccc(Cl)c(Cl)c1 (stereo in doubt)
- Ki [1]: 59.4 µM
- Ki [3]: 41.6 µM

Structure (SMILES): CCOC(=O)C1=C(c2ccc(Cl)c(Cl)c2)CCNC1
- Ki [1]: 0.922 µM
- Ki [2]: 0.217 µM
- Ki [3]: 2.5 µM

Structure (SMILES): COC(=O)C1=C(c2ccc(S(C)(=O)=O)cc2)CCC1
- Ki [2]: 3390 µM

Structure (SMILES): COC(=O)[C@@H]1CN(C)CC[C@H]1c1ccc(I)cc1 (racemic)
- Ki [1]: 1.25 µM
- Ki [2]: 2.81 µM
- Ki [3]: 2.3 µM

Structure (SMILES): COC(=O)C1=C(c2ccc(OC(F)(F)F)cc2)CCCC1
- Ki [1]: 1660 µM
- Ki [2]: 4680 µM
- Ki [3]: 2540 µM

Structure (SMILES): COC(=O)C1=C(c2ccc(OC(F)(F)F)cc2)CCC1
- Ki [1]: 2650 µM
- Ki [2]: 3800 µM
- Ki [3]: 2880 µM

Structure (SMILES): COC(=O)C1=C(c2cccc(N)c2)CCC1
- Ki [1]: 875 µM
- Ki [2]: 1950 µM
- Ki [3]: 1320 µM
- Ki [4]: 121 µM
- Ki [5]: 2900 µM
- Ki [6]: 247 µM

Structure (SMILES): CCOC(=O)C1=C(c2ccc3ccccc3c2)CCNC1
- Ki [1]: 0.079 µM
- Ki [2]: 0.44 µM
- Ki [3]: 0.268 µM

Structure (SMILES): COC(=O)[C@@H]1CN(C)CC[C@@H]1c1ccc(Cl)c(Cl)c1 (stereo in doubt; 3a)
- Ki [1]: 0.322 µM
- Ki [3]: 3.91 µM

Structure (SMILES): COC(=O)c1ccccc1-c1ccc2ccccc2c1
- Ki [1]: 4.06 µM
- Ki [2]: 620 µM
- Ki [3]: 46.7 µM

Structure (SMILES): COC(=O)C1=C(c2cccc(Cl)c2)CCC1
- Ki [1]: 34 µM
- Ki [2]: 2240 µM
- Ki [3]: 470 µM
- Ki [4]: 3.3 µM
- Ki [6]: 285 µM

Structure (SMILES): CCOC(=O)C1=C(c2cccc([N+](=O)[O-])c2)CCNC1
- Ki [1]: 20.6 µM
- Ki [2]: 3 µM
- Ki [3]: 10 µM

Structure (SMILES): COC(=O)C1=C(c2ccc(Cl)c(Cl)c2)CCC1
- Ki [1]: 1.9 µM
- Ki [2]: 785 µM
- Ki [3]: 11 µM
- Ki [4]: 5.5 µM
- Ki [6]: 28 µM

Structure (SMILES): COC(=O)C1=C(c2cccc(Cl)c2)CCCCC1
- Ki [1]: 22 µM
- Ki [2]: 463 µM
- Ki [3]: 85 µM
- Ki [4]: 3.78 µM

Structure (SMILES): COC(=O)C1=C(c2ccc(-c3ccccc3)cc2)CCCCC1
- Ki [1]: 2 µM
- Ki [2]: 32 µM
- Ki [3]: 13 µM
- Ki [4]: 0.81 µM
- Ki [6]: 3.9 µM

Structure (SMILES): COC(=O)C1=C(c2ccc(C(C)(C)C)cc2)CCCCC1
- Ki [1]: 884 µM
- Ki [2]: 1040 µM
- Ki [3]: 62 µM

Structure (SMILES): COC(=O)[C@@H]1CCCC[C@@H]1c1ccc(OC(F)(F)F)cc1
- Ki [1]: 1180 µM
- Ki [2]: 605 µM
- Ki [3]: 719 µM

Structure (SMILES): COC(=O)C1=C(c2ccc(Cl)cc2)CCCC1
- Ki [1]: 85 µM
- Ki [2]: 1860 µM
- Ki [3]: 993 µM
- Ki [4]: 0.589 µM
- Ki [6]: 314 µM

Structure (SMILES): COC(=O)C1=C(c2ccc3ccccc3c2)CCCC1
- Ki [1]: 12 µM
- Ki [2]: 109 µM
- Ki [3]: 81 µM
- Ki [4]: 1.5 µM
- Ki [6]: 10 µM

Structure (SMILES): COC(=O)[C@@H]1CN(C)CC[C@@H]1c1ccc(I)cc1 (racemic)
- Ki [1]: 0.323 µM
- Ki [2]: 0.287 µM
- Ki [3]: 0.855 µM

Structure (SMILES): COC(=O)C1=C(c2cccc([N+](=O)[O-])c2)CCCC1
- Ki [1]: 239 µM
- Ki [2]: 28.7 µM
- Ki [3]: 121 µM

Structure (SMILES): COC(=O)C1=C(c2ccc(OC)cc2)CCC1
- Ki [1]: 140 µM
- Ki [2]: 2690 µM
- Ki [3]: 550 µM
- Ki [4]: 6.3 µM
- Ki [6]: 1390 µM

Structure (SMILES): COC(=O)C1=C(c2ccc(C(C)(C)C)cc2)CCC1
- Ki [1]: 302 µM
- Ki [2]: 1460 µM
- Ki [3]: 789 µM

Structure (SMILES): COC(=O)[C@@H]1CCCCC[C@@H]1c1ccc(-c2ccccc2)cc1
- Ki [1]: 313 µM
- Ki [2]: 73 µM
- Ki [3]: 51 µM

Structure (SMILES): COC(=O)[C@@H]1CCCC[C@@H]1c1cccc(C(F)(F)F)c1
- Ki [1]: 569 µM
- Ki [2]: 1910 µM
- Ki [3]: 991 µM

Structure (SMILES): COC(=O)C1=C(c2ccc(C(F)(F)F)cc2)CCCC1
- Ki [1]: 590 µM
- Ki [2]: 4710 µM
- Ki [3]: 2020 µM
